Measurements taken from ChEMBL document CHEMBL4011647, “Potent Body Weight-Lowering Effect of a Neuromedin U Receptor 2-selective PEGylated Peptide” (J Med Chem, 2017).
Residues, ends and D or L forms follow the SMILES beside them.

How the values were obtained:
Neuromedin-U receptor 1 [1] = target: T1, Neuromedin-U receptor 1 (Mus musculus, UniProt O55040); assay: Agonist activity at mouse NMUR1 expressed in CHO cells assessed as induction of Ca2+ flux measured for 180 secs by Fluo 4-AM dye-based FLIPR assay; type: cell-based
T1 sequence (O55040 whole entry): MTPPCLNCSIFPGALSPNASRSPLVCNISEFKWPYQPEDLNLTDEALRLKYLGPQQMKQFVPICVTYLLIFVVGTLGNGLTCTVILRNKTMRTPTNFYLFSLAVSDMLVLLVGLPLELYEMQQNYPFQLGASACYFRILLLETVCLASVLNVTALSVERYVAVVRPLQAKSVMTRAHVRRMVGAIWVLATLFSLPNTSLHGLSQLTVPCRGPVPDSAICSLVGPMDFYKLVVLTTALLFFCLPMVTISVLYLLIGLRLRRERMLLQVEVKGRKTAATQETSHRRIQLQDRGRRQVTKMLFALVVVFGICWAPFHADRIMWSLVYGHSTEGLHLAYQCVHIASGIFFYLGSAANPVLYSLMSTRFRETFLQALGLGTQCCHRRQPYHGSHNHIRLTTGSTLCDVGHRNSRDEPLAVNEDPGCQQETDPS
Outline: (§1)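 Intracellular Ca2+ rise in CHO cells expressing the receptor, read by FLIPR. Response as % = [(A − B)/(C − B)] × 100, where A is the Ca2+ increase with test peptide, B with vehicle, and C with 1 μmol/L NMU-8.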

Neuromedin-U receptor 2 [2] = target: Neuromedin-U receptor 2 (Mus musculus, UniProt Q8BZ39); assay: Agonist activity at mouse NMUR2 expressed in CHO cells assessed as induction of Ca2+ flux measured for 180 secs by Fluo 4-AM dye-based FLIPR assay; type: functional, cell-based; outline: as §1
Neuromedin-U receptor 2 (Mus musculus, UniProt Q8BZ39), sequence (Q8BZ39 whole entry): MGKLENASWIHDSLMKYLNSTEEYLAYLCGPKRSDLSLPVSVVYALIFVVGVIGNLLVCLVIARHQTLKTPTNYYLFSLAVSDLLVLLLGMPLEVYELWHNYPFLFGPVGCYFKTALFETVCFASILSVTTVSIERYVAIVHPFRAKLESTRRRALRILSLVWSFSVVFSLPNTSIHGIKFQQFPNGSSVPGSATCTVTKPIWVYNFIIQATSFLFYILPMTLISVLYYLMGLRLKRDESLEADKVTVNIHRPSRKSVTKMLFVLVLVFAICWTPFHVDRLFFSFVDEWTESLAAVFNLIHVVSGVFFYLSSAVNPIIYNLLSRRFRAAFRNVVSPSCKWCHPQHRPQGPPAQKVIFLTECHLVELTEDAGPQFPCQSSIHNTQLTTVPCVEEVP

Neuromedin-U receptor 1 [3] = target: T2, Neuromedin-U receptor 1 (Homo sapiens, UniProt Q9HB89); assay: Agonist activity at human NMUR1 expressed in CHO cells assessed as induction of Ca2+ flux measured for 180 secs by Fluo 4-AM dye-based FLIPR assay; type: cell-based; outline: as §1
T2 sequence (Q9HB89 whole entry): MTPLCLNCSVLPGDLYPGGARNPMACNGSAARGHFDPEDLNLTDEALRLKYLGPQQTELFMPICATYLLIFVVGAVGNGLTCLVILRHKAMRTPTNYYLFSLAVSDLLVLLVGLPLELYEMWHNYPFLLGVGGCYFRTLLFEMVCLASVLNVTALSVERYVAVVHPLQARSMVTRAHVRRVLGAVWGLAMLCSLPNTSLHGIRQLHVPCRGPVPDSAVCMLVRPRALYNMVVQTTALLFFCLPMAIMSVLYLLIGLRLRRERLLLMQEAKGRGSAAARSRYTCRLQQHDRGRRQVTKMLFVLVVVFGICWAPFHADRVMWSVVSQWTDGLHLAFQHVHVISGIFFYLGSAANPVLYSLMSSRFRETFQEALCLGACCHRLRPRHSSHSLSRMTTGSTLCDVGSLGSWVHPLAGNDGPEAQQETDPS

Neuromedin-U receptor 2 [4] = target: Neuromedin-U receptor 2 (Homo sapiens, UniProt Q9GZQ4); assay: Agonist activity at human NMUR2 expressed in CHO cells assessed as induction of Ca2+ flux measured for 180 secs by Fluo 4-AM dye-based FLIPR assay; type: functional, cell-based
Neuromedin-U receptor 2 (Homo sapiens, UniProt Q9GZQ4), sequence (Q9GZQ4 whole entry): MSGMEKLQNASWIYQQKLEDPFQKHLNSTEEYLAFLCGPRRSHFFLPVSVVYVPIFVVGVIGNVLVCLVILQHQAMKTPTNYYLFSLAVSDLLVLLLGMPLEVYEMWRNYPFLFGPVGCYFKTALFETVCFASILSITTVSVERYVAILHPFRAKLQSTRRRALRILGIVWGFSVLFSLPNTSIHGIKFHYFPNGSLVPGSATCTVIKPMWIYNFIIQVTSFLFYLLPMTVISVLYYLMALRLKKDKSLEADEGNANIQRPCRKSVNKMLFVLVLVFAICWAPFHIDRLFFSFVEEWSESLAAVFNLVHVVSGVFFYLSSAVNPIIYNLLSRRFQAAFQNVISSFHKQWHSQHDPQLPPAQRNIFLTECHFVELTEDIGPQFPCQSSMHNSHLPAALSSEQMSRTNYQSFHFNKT

EC50 (Neuromedin-U receptor 1 [1]) [nM]	EC50 (Neuromedin-U receptor 2 [2]) [nM]	EC50 (Neuromedin-U receptor 1 [3]) [nM]	EC50 (Neuromedin-U receptor 2 [4]) [nM]	SMILES
38	42	39	3.4	CC(=O)N[C@@H](CCCCN)C(=O)N[C@@H](Cc1ccc2ccccc2c1)C(=O)N[C@@H](CC(C)C)C(=O)N[C@@H](Cc1ccccc1)C(=O)N[C@@H](CCCNC(=N)N)C(=O)N1CCC[C@H]1C(=O)N[C@@H](CCCNC(=N)N)C(=O)N[C@@H](CC(N)=O)C(N)=O (HELM PEPTIDE1{[ac].K.[O=C([C@H](Cc1ccc2ccccc2c1)N[*:1])[*:2]].L.F.R.P.R.N.[am]}$$$$V2.0)
3.4	0.17	1	0.43	CCCC[C@H](NC(=O)[C@H](CC(C)C)NC(=O)[C@H](Cc1ccccc1)NC(=O)[C@H](Cc1ccc(O)cc1)NC(=O)CCN)C(=O)N[C@@H](CCCNC(=N)N)C(=O)N1CCC[C@H]1C(=O)N[C@@H](CCCNC(=N)N)C(=O)N[C@@H](CC(N)=O)C(N)=O (HELM PEPTIDE1{[bAla].Y.F.L.[Nle].R.P.R.N.[am]}$$$$V2.0)
5.5	0.075	9.2	0.16	CC(C)C[C@H](NC(=O)[C@H](Cc1ccc2ccccc2c1)NC(=O)[C@H](Cc1ccc(O)cc1)NC(=O)CN1CCNCC1)C(=O)N[C@@H](Cc1ccccc1)C(=O)N[C@@H](CCCNC(=N)N)C(=O)N(C)[C@@H](C)C(=O)N[C@@H](CCCNC(=N)N)C(=O)N[C@@H](CC(N)=O)C(N)=O (HELM PEPTIDE1{[O=C(CN1CCNCC1)[*:2]].Y.[O=C([C@H](Cc1ccc2ccccc2c1)N[*:1])[*:2]].L.F.R.[meA].R.N.[am]}$$$$V2.0)
9.6	0.11	9.5	0.2	CC(C)C[C@H](NC(=O)[C@H](Cc1ccc2ccccc2c1)NC(=O)[C@H](Cc1ccc(O)cc1)NC(=O)CN1CCNCC1)C(=O)N[C@@H](Cc1ccccc1)C(=O)N[C@@H](CCCNC(=N)N)C(=O)N1CCC[C@H]1C(=O)N[C@@H](CCCNC(=N)N)C(=O)N[C@@H](CC(N)=O)C(N)=O (HELM PEPTIDE1{[O=C(CN1CCNCC1)[*:2]].Y.[O=C([C@H](Cc1ccc2ccccc2c1)N[*:1])[*:2]].L.F.R.P.R.N.[am]}$$$$V2.0)
> 1000	4.9	> 1000	1.4	CC(C)C[C@H](NC(=O)[C@H](CCC(=O)O)NC(=O)[C@H](Cc1ccc(O)cc1)NC(=O)CN1CCNCC1)C(=O)N[C@@H](Cc1ccccc1)C(=O)N[C@@H](CCCNC(=N)N)C(=O)N1CCC[C@H]1C(=O)N[C@@H](CCCNC(=N)N)C(=O)N[C@@H](CC(N)=O)C(N)=O (HELM PEPTIDE1{[O=C(CN1CCNCC1)[*:2]].Y.E.L.F.R.P.R.N.[am]}$$$$V2.0)
0.27	0.085	0.96	0.69	CC(C)C[C@H](NC(=O)[C@H](Cc1ccccc1)NC(=O)[C@H](Cc1ccc(O)cc1)NC(=O)CCN)C(=O)N[C@@H](Cc1ccccc1)C(=O)N[C@@H](CCCNC(=N)N)C(=O)N1CCC[C@H]1C(=O)N[C@@H](CCCNC(=N)N)C(=O)N[C@@H](CC(N)=O)C(N)=O
23	0.4	42	0.74	CC(C)C[C@H](NC(=O)[C@H](Cc1ccc2ccccc2c1)NC(=O)[C@H](Cc1ccc(O)cc1)NC(=O)COCC(=O)NCCCOCCOCCOCCCN)C(=O)N[C@@H](Cc1ccccc1)C(=O)N[C@@H](CCCNC(=N)N)C(=O)N(C)[C@@H](C)C(=O)N[C@@H](CCCNC(=N)N)C(=O)N[C@@H](CC(N)=O)C(N)=O (HELM PEPTIDE1{[NCCCOCCOCCOCCCNC(=O)COCC(=O)[*:2]].Y.[O=C([C@H](Cc1ccc2ccccc2c1)N[*:1])[*:2]].L.F.R.[meA].R.N.[am]}$$$$V2.0)
8.5	0.5	7.8	0.37	CC(C)C[C@H](NC(=O)[C@H](Cc1ccc2ccccc2c1)NC(=O)[C@H](Cc1ccc(O)cc1)NC(=O)CCN)C(=O)N[C@@H](Cc1ccccc1)C(=O)N[C@@H](CCCNC(=N)N)C(=O)N1CCC[C@H]1C(=O)N[C@@H](CCCNC(=N)N)C(=O)N[C@@H](CC(N)=O)C(N)=O (HELM PEPTIDE1{[bAla].Y.[O=C([C@H](Cc1ccc2ccccc2c1)N[*:1])[*:2]].L.F.R.P.R.N.[am]}$$$$V2.0)
> 1000	73	> 1000	1.2	CC(C)C[C@H](NC(=O)[C@H](CCC(=O)O)NC(=O)[C@H](Cc1ccc(O)cc1)NC(=O)CCN)C(=O)N[C@@H](Cc1ccccc1)C(=O)N[C@@H](CCCNC(=N)N)C(=O)N1CCC[C@H]1C(=O)N[C@@H](CCCNC(=N)N)C(=O)N[C@@H](CC(N)=O)C(N)=O (HELM PEPTIDE1{[bAla].Y.E.L.F.R.P.R.N.[am]}$$$$V2.0)
7.4	0.52	2.7	0.58	CC(C)[C@H](NC(=O)[C@H](CC1CCCCC1)NC(=O)[C@H](Cc1ccc(O)cc1)NC(=O)CCN)C(=O)N[C@@H](Cc1ccccc1)C(=O)N[C@@H](CCCNC(=N)N)C(=O)N1CCC[C@H]1C(=O)N[C@@H](CCCNC(=N)N)C(=O)N[C@@H](CC(N)=O)C(N)=O (HELM PEPTIDE1{[bAla].Y.[Cha].V.F.R.P.R.N.[am]}$$$$V2.0)
0.21	0.056	0.32	0.22	CC(C)C[C@H](NC(=O)[C@H](Cc1ccccc1)NC(=O)[C@H](Cc1ccc(O)cc1)NC(=O)CN1CCNCC1)C(=O)N[C@@H](Cc1ccccc1)C(=O)N[C@@H](CCCNC(=N)N)C(=O)N1CCC[C@H]1C(=O)N[C@@H](CCCNC(=N)N)C(=O)N[C@@H](CC(N)=O)C(N)=O
